Legend:
P2X purinoceptor 7 = target: T1, P2X purinoceptor 7 (Homo sapiens, UniProt Q99572); test: Antagonist activity at human P2X7 receptor expressed in human 1321N1 cells assessed as inhibition of ATP-induced cytosolic calcium influx preincubated for 30 mins followed by ATP addition by Fluo-4 AM dye-based fluorescence assay; type: cell-based
T1 sequence (Q99572 whole entry): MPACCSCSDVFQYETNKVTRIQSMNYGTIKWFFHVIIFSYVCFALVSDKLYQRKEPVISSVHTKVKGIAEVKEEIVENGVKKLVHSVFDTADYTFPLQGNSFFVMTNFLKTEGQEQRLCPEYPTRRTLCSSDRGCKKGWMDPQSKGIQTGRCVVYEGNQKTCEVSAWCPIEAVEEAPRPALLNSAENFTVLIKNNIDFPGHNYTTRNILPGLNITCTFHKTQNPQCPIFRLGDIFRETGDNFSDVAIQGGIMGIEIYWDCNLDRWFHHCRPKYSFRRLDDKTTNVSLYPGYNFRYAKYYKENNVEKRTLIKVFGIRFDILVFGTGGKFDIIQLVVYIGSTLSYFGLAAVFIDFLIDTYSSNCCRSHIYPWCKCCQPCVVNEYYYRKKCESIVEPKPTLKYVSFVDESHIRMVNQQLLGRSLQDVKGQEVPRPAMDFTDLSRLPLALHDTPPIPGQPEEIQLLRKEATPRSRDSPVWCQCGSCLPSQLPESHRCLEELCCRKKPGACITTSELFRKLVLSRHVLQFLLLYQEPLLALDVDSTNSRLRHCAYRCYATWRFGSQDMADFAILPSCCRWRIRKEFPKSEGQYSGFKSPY

P2X purinoceptor 2 = target: T2, P2X purinoceptor 2 (Homo sapiens, UniProt Q9UBL9); test: Antagonist activity at human P2X2 receptor expressed in human 1321N1 cells assessed as inhibition of ATP-induced cytosolic calcium influx preincubated for 30 mins followed by ATP addition by Fluo-4 AM dye-based fluorescence assay; type: cell-based
T2 sequence (Q9UBL9 whole entry): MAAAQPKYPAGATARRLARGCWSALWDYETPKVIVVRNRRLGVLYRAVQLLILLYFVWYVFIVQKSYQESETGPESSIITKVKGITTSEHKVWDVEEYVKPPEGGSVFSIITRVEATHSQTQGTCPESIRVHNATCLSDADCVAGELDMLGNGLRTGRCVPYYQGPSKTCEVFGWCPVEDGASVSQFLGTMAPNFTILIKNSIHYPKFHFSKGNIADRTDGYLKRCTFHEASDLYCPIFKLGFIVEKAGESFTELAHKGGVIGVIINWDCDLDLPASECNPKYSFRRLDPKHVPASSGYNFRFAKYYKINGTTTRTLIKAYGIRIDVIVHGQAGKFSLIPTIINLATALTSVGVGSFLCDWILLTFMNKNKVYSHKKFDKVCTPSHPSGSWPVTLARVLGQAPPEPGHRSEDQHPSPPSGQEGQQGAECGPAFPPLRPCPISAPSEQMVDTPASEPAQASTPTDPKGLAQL

[1] = target: T3, P2X purinoceptor 2 (Homo sapiens) (UniProt Q9UBL9); test: Antagonist activity at human P2X2 receptor expressed in human 1321N1 cells assessed as inhibition of ATP-induced cytosolic calcium influx at 100 uM preincubated for 30 mins followed by ATP addition by Fluo-4 AM dye-based fluorescence assay; type: cell-based
T3 sequence (whole entry): T2 sequence (Q9UBL9 whole entry)

P2X purinoceptor 4 [2] = target: T4, P2X purinoceptor 4 (Homo sapiens, UniProt Q99571); test: Antagonist activity at human P2X4 receptor expressed in human 1321N1 cells assessed as inhibition of ATP-induced cytosolic calcium influx preincubated for 30 mins followed by ATP addition by Fluo-4 AM dye-based fluorescence assay; type: cell-based
T4 sequence (Q99571 whole entry): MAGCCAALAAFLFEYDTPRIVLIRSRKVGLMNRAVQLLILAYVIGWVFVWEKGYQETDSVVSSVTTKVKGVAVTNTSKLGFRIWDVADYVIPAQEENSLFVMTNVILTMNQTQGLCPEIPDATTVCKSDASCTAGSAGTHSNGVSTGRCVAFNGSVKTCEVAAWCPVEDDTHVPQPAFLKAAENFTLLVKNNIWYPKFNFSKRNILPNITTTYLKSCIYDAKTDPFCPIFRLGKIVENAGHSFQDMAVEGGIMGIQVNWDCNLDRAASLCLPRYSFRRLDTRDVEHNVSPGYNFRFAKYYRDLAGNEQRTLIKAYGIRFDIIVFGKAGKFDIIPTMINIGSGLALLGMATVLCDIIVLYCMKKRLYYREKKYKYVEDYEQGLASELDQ
How it was run: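 Human P2X4 stably transfected into 1321N1 astrocytoma cells. Inhibition of ATP-induced calcium influx measured as in earlier work. Compounds were first screened at a single high concentration, chosen according to their solubility.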

P2X purinoceptor 4 [3] = target: T5, P2X purinoceptor 4 (Mus musculus, UniProt Q9JJX6); test: Antagonist activity at mouse P2X4 receptor assessed as inhibition of ATP-induced cytosolic calcium influx preincubated for 30 mins followed by ATP addition by Fluo-4 AM dye-based fluorescence assay
T5 sequence (Q9JJX6 whole entry): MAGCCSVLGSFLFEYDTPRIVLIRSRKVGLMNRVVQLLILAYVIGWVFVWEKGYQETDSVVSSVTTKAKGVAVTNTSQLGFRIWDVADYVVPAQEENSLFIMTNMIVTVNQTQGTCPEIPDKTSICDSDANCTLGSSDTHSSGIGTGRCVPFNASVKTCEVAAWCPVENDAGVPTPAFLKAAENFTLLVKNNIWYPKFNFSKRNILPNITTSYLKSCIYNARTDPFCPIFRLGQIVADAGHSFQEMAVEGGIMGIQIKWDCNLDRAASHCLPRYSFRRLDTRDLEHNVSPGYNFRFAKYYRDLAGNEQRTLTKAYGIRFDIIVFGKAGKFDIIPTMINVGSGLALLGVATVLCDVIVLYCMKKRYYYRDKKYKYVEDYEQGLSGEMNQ

P2X purinoceptor 1 = target: T6, P2X purinoceptor 1 (Homo sapiens, UniProt P51575); test: Antagonist activity at human P2X1 receptor expressed in human 1321N1 cells assessed as inhibition of ATP-induced cytosolic calcium influx preincubated for 30 mins followed by ATP addition by Fluo-4 AM dye-based fluorescence assay; type: cell-based
T6 sequence (P51575 whole entry): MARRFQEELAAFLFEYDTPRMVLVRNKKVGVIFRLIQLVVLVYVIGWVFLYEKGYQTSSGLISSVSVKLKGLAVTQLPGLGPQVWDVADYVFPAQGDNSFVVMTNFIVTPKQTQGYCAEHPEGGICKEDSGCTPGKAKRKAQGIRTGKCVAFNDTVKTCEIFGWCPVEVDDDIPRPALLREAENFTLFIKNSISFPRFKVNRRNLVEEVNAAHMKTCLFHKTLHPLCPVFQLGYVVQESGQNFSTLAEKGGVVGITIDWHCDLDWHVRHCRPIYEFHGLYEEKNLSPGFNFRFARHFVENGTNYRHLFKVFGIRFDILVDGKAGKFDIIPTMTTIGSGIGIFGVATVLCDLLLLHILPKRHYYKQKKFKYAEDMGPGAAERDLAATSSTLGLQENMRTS

| SMILES | IC50 (P2X purinoceptor 7) [µM] | IC50 (P2X purinoceptor 2) [µM] | inhibition [1] [%] | IC50 (P2X purinoceptor 4 [2]) [µM] | IC50 (P2X purinoceptor 4 [3]) [µM] | IC50 (P2X purinoceptor 1) [µM] |
| --- | --- | --- | --- | --- | --- | --- |
| O=C(NC1CCCCC1)N1c2ccccc2C=Cc2ccccc21 | 40.8 | > 100 | 11 | 33.8 | 98.4 | 69.6 |
| O=C(N1CCCCC1)N1c2ccccc2C=Cc2ccccc21 | > 100 | > 100 | 4 | 13.7 | 102 | 20.7 |
| CCN(CC)C(=O)N1c2ccccc2C=Cc2ccccc21 | 69.8 | > 100 | 1 | 11.4 | > 100 | 25.2 |
| O=C(N1CCCC1)N1c2ccccc2C=Cc2ccccc21 | > 100 | > 100 | 6 | 34.1 | 123 | 68.8 |
| CC(C)N(C(=O)N1c2ccccc2C=Cc2ccccc21)C(C)C | 95.2 | > 100 | 8 | 3.44 | 14.9 | 5.32 |
| CCCN(CCC)C(=O)N1c2ccccc2C=Cc2ccccc21 | > 100 | > 100 | -2 | 7.78 | > 100 | 4.55 |

Reference: ChEMBL document CHEMBL3102848, “Carbamazepine derivatives with P2X4 receptor-blocking activity” (Bioorg Med Chem, 2014)
